# What was measured:
# Klebsiella sp. = assay: Antibacterial activity against Klebsiella spp. by broth microdilution method; format: functional
# In short: (§1)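 MICs were determined by CLSI broth microdilution against clinical isolate panels that included aminoglycoside-resistant isolates. […] MIC90 was derived per group and not calculated when n was <10. Imipenem, ceftobiprole, ciprofloxacin and tigecycline MICs were also determined for the resistant isolates.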
# Proteus mirabilis = assay: Antibacterial activity against Proteus mirabilis by broth microdilution method; format: functional; in short: as §1
# Acinetobacter baumannii [1] = assay: Antibacterial activity against aminoglycoside-resistant Acinetobacter baumannii expressing […] by broth microdilution method; format: functional
# In short: (§2)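 Clinical aminoglycoside-resistant isolates were each carrying a single aminoglycoside-modifying enzyme. […] MICs were determined by CLSI broth microdilution.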
# Pseudomonas aeruginosa [2] = assay: Antibacterial activity against aminoglycoside-resistant Pseudomonas aeruginosa expressing AAC(6')-2 by broth microdilution method; format: functional; in short: as §2
# Escherichia coli [3] = assay: Antibacterial activity against aminoglycoside-resistant Escherichia coli expressing ANT(6')-1 by broth microdilution method; format: functional; in short: as §2
# Staphylococcus aureus [4] = assay: Antibacterial activity against aminoglycoside-resistant Staphylococcus aureus expressing APH(2'') + AAC(6') by broth microdilution method; format: functional
# In short: (§3)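 MICs were measured by broth microdilution following CLSI guidance. The strains formed a 25-strain screening panel with diverse aminoglycoside resistance mechanisms. The panel included Gram-negative and S. aureus strains carrying key aminoglycoside-modifying enzymes, strains with altered permeability or efflux, and an armA ribosomal methyltransferase strain.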
# Serratia sp. = assay: Antibacterial activity against Serratia spp. by broth microdilution method; format: functional; conditions: Serratia sp. (in: enterobacteria); in short: as §1
# Enterobacter cloacae [5] = assay: Antibacterial activity against aminoglycoside-resistant Enterobacter cloacae expressing AAC(3)-2 by broth microdilution method; format: functional; in short: as §2
# Citrobacter = assay: Antibacterial activity against Citrobacter spp. by broth microdilution method; format: functional; in short: as §1
# Escherichia coli [6] = assay: Antibacterial activity against aminoglycoside-resistant Escherichia coli expressing AAC(3)-IVa by broth microdilution method
# Pluralibacter gergoviae = assay: Antibacterial activity against aminoglycoside-resistant Enterobacter gergoviae expressing ANT(2'')-I by broth microdilution method
# [7] = tested on: Staphylococcus epidermidis; assay: Antibacterial activity against aminoglycoside-resistant Staphylococcus epidermidis expressing APH(2'') + AAC(6')-1 by broth microdilution method; format: functional; in short: as §2
# Escherichia coli [8] = assay: Antibacterial activity against aminoglycoside-resistant Escherichia coli expressing AAC(3)-2 by broth microdilution method; format: functional; in short: as §2
# Staphylococcus sp. = assay: Antibacterial activity against Staphylococcus spp. by broth microdilution method; format: functional; in short: as §1
# Escherichia coli [9] = assay: Antibacterial activity against aminoglycoside-resistant Escherichia coli expressing AAC(3)-4 by broth microdilution method; format: functional; in short: as §2
# Escherichia coli [10] = assay: Antibacterial activity against Escherichia coli by broth microdilution method; format: functional; in short: as §1
# Klebsiella aerogenes = assay: Antibacterial activity against aminoglycoside-resistant Enterobacter aerogenes expressing AAC(6')-1 by broth microdilution method; format: functional; in short: as §2
# Acinetobacter = assay: Antibacterial activity against aminoglycoside-resistant Acinetobacter spp. expressing APH(3')-6 by broth microdilution method; format: functional; in short: as §2
# Staphylococcus aureus [11] = assay: microbe, parasite or virus in culture
# [12] = tested on: Staphylococcus epidermidis; assay: Antibacterial activity against aminoglycoside-resistant Staphylococcus epidermidis expressing ANT(4',4'')-2 by broth microdilution method; format: functional; in short: as §2
# Enterobacter sp. = assay: Antibacterial activity against Enterobacter spp. by broth microdilution method; format: functional; in short: as §1
# Citrobacter freundii = assay: Antibacterial activity against aminoglycoside-resistant Citrobacter freundii expressing AAC(3)-2 by broth microdilution method; format: functional; in short: as §2
# [13] = tested on: Staphylococcus epidermidis; assay: Antibacterial activity against aminoglycoside-resistant Staphylococcus epidermidis expressing APH(3')-3 by broth microdilution method; format: functional
# Enterobacter cloacae [14] = assay: Antibacterial activity against aminoglycoside-resistant Enterobacter cloacae expressing ANT(2'')-I by broth microdilution method
# Escherichia coli [15] = assay: Antibacterial activity against aminoglycoside-resistant Escherichia coli expressing AAC(6')-1 by broth microdilution method; format: functional; in short: as §2
# Serratia marcescens [16] = assay: Antibacterial activity against aminoglycoside-resistant Serratia marcescens expressing ANT(2''), AAC(6') by broth microdilution method; format: functional; in short: as §3
# Klebsiella oxytoca = assay: Antibacterial activity against aminoglycoside-resistant Klebsiella oxytoca expressing AAC(6')-1 by broth microdilution method; format: functional; in short: as §2
# Escherichia coli [17] = assay: Antibacterial activity against aminoglycoside-resistant Escherichia coli expressing ANT(2'')-I by broth microdilution method
# Staphylococcus aureus [18] = assay: Antibacterial activity against aminoglycoside-resistant Staphylococcus aureus expressing ANT(4',4'')-2 by broth microdilution method; format: functional; in short: as §2
# Klebsiella pneumoniae [19] = assay: Antibacterial activity against aminoglycoside-resistant Klebsiella pneumoniae expressing AAC(3)-2 by broth microdilution method; format: functional; in short: as §2
# Pseudomonas aeruginosa [20] = assay: Antibacterial activity against aminoglycoside-resistant Pseudomonas aeruginosa expressing ANT(2'')-1 by broth microdilution method; format: functional; in short: as §2
# Klebsiella pneumoniae [21] = assay: Antibacterial activity against aminoglycoside-resistant Klebsiella pneumoniae expressing ANT(2'')-I by broth microdilution method
# Acinetobacter baumannii [22] = assay: Antibacterial activity against Acinetobacter baumannii ATCC 19606 by broth microdilution method; format: functional; conditions: ATCC 19606 = CIP 70.34 = JCM 6841; in short: as §3
# Pseudomonas aeruginosa [23] = assay: Antibacterial activity against wild type Pseudomonas aeruginosa expressing efflux pump by broth microdilution method; format: functional
# In short: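 MIC was determined by CLSI broth microdilution, read in μg/ml. The strain came from a 25-strain screening panel with diverse aminoglycoside resistance mechanisms. The panel included strains with changes in permeability or efflux, key aminoglycoside-modifying enzymes and an armA methyltransferase strain.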
# Pseudomonas aeruginosa [24] = assay: Antibacterial activity against Pseudomonas aeruginosa by broth microdilution method; format: functional; in short: as §1
# Staphylococcus aureus [25] = assay: Antibacterial activity against aminoglycoside-resistant Staphylococcus aureus expressing APH(2'') + AAC(6')-1 by broth microdilution method; format: functional; in short: as §2
# Klebsiella pneumoniae [26] = assay: Antibacterial activity against aminoglycoside-resistant Klebsiella pneumoniae expressing AAC(3)-1 by broth microdilution method; format: functional; in short: as §2
# Escherichia coli [27] = assay: Antibacterial activity against Escherichia coli ATCC 25922 by broth microdilution method; format: functional; in short: as §3
# Pseudomonas aeruginosa [28] = assay: Antibacterial activity against Pseudomonas aeruginosa ATCC 27853 by broth microdilution method; format: functional
# Escherichia coli [29] = assay: Antibacterial activity against aminoglycoside-resistant Escherichia coli expressing APH(3')-1b by broth microdilution method
# Acinetobacter baumannii [30] = assay: Antibacterial activity against aminoglycoside-resistant Acinetobacter baumannii expressing APH(3')-6 by broth microdilution method; format: functional; in short: as §2
# Serratia marcescens [31] = assay: Antibacterial activity against aminoglycoside-resistant Serratia marcescens expressing AAC(6')-1 by broth microdilution method; format: functional; in short: as §2
# Staphylococcus aureus [32] = assay: microbe, parasite or virus in culture; remark: listed apart in the source
# Serratia marcescens [33] = assay: Antibacterial activity against aminoglycoside-resistant Serratia marcescens expressing ANT(2'')-I by broth microdilution method
# Pseudomonas aeruginosa [34] = assay: Antibacterial activity against efflux pump deficient Pseudomonas aeruginosa by broth microdilution method; format: functional
structure (smiles),measurement,setting,value
NCC[C@H](O)C(=O)N[C@@H]1C[C@H](N)[C@@H](O[C@H]2O[C@H](CN)[C@@H](O)[C@H](O)[C@H]2O)[C@H](O)[C@H]1O[C@H]1O[C@H](CO)[C@@H](O)[C@H](N)[C@H]1O [AMIKACIN],MIC50,Klebsiella sp.,32 µg/mL
same,MIC90,Klebsiella sp.,> 64 µg/mL
same,MIC50,Proteus mirabilis,8 µg/mL
same,MIC90,Proteus mirabilis,64 µg/mL
same,MIC,Acinetobacter baumannii [1],4 µg/mL
same,MIC,Pseudomonas aeruginosa [2],14 µg/mL
same,MIC,Escherichia coli [3],32 µg/mL
same,MIC,Staphylococcus aureus [4],64 µg/mL
same,MIC50,Serratia sp.,8 µg/mL
same,MIC,Enterobacter cloacae [5],4 µg/mL
same,MIC50,Citrobacter,32 µg/mL
same,MIC,Escherichia coli [6],4 µg/mL
same,MIC,Pluralibacter gergoviae,2 µg/mL
same,MIC,[7],18 µg/mL
same,MIC,Escherichia coli [8],4 µg/mL
same,MIC50,Staphylococcus sp.,16 µg/mL
same,MIC90,Staphylococcus sp.,> 64 µg/mL
same,MIC,Escherichia coli [9],2 µg/mL
same,MIC50,Escherichia coli [10],16 µg/mL
same,MIC90,Escherichia coli [10],32 µg/mL
same,MIC,Klebsiella aerogenes,30 µg/mL
same,MIC,Acinetobacter,> 64 µg/mL
same,MIC,Staphylococcus aureus [11],> 64 µg/mL
same,MIC,[12],13 µg/mL
same,MIC50,Enterobacter sp.,8 µg/mL
same,MIC90,Enterobacter sp.,64 µg/mL
same,MIC,Citrobacter freundii,4 µg/mL
same,MIC,[13],4 µg/mL
same,MIC,Enterobacter cloacae [14],2 µg/mL
same,MIC,Escherichia coli [15],30 µg/mL
same,MIC,Serratia marcescens [16],8 µg/mL
same,MIC,Klebsiella oxytoca,30 µg/mL
same,MIC,Escherichia coli [17],2 µg/mL
same,MIC,Staphylococcus aureus [18],13 µg/mL
same,MIC,Klebsiella pneumoniae [19],4 µg/mL
same,MIC,Pseudomonas aeruginosa [20],8 µg/mL
same,MIC,Klebsiella pneumoniae [21],2 µg/mL
same,MIC,Acinetobacter baumannii [22],16 µg/mL
same,MIC,Pseudomonas aeruginosa [23],4 µg/mL
same,MIC50,Pseudomonas aeruginosa [24],16 µg/mL
same,MIC90,Pseudomonas aeruginosa [24],> 64 µg/mL
same,MIC,Staphylococcus aureus [25],18 µg/mL
same,MIC,Klebsiella pneumoniae [26],4 µg/mL
same,MIC,Escherichia coli [27],2 µg/mL
same,MIC,Pseudomonas aeruginosa [28],2 µg/mL
same,MIC,Escherichia coli [29],0.5 µg/mL
same,MIC,Acinetobacter baumannii [30],> 64 µg/mL
same,MIC,Serratia marcescens [31],30 µg/mL
same,MIC,Staphylococcus aureus [32],2 µg/mL
same,MIC,Serratia marcescens [33],2 µg/mL
same,MIC,Pseudomonas aeruginosa [34],0.5 µg/mL
